The text below walks through data of ChEMBL document CHEMBL4342410, “Design and Discovery of N-(3-(2-(2-Hydroxyethoxy)-6-morpholinopyridin-4-yl)-4-methylphenyl)-2-(trifluoromethyl)isonicotinamide, a Selective, Efficacious, and Well-Tolerated RAF Inhibitor Targeting RAS Mutant Cancers: The Path to the Clinic” (J Med Chem, 2020).

The target in data set [1] is RAF proto-oncogene serine/threonine-protein kinase (Homo sapiens, UniProt P04049). Put plainly: Inhibition of CRAF in human Calu6 cells assessed as reduction MEK phosphorylation measured after 1 hr by sandwich ELISA. The class given is cell-based. (An ELISA detects its analyte on a solid surface through an enzyme-linked reagent.)
Sequence of RAF proto-oncogene serine/threonine-protein kinase (P04049 whole entry): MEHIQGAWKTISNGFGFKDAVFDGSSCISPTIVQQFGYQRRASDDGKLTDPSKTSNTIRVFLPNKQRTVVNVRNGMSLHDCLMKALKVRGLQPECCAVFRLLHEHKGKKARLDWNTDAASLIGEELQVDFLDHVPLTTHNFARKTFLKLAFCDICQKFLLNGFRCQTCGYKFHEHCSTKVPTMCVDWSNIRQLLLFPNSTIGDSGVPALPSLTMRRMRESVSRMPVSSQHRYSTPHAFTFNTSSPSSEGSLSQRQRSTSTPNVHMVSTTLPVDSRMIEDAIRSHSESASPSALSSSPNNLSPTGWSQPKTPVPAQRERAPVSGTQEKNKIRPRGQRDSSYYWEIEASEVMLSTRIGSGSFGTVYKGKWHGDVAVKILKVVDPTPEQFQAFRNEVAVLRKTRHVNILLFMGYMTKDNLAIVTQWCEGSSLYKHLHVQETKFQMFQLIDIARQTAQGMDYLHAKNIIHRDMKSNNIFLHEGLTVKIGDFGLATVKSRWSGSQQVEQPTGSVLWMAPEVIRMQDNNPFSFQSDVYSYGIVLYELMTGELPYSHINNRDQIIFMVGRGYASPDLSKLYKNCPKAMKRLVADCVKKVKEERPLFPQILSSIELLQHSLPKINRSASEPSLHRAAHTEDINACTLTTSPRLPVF
Data set [2] deals with Calu-6. Kind of data set: Antiproliferative activity against human Calu6 cells harboring KRAS Q61K mutant assessed as reduction in cell viability after 72 hrs by CellTiter-Glo assay. The following applies: Calu-6, 72 h. The class given is functional, cell-based. In general terms: ATP-based viability assays read luminescence as a measure of living cells.
A short description of data set [3]: Apparent permeability across basolateral to apical side in human Caco2 cells at pH 7.4 by LC/MS/MS analysis. The class given is ADME, cell-based. The settings on record: Caco-2, pH 7.4. On the technique in general: Caco-2 monolayers are a common model of the intestinal barrier.
The target in data set [4] is T1, Serine/threonine-protein kinase B-raf (Homo sapiens, UniProt P15056). Kind of data set: Inhibition of full-length BRAF (unknown origin).
T1 sequence (P15056 whole entry): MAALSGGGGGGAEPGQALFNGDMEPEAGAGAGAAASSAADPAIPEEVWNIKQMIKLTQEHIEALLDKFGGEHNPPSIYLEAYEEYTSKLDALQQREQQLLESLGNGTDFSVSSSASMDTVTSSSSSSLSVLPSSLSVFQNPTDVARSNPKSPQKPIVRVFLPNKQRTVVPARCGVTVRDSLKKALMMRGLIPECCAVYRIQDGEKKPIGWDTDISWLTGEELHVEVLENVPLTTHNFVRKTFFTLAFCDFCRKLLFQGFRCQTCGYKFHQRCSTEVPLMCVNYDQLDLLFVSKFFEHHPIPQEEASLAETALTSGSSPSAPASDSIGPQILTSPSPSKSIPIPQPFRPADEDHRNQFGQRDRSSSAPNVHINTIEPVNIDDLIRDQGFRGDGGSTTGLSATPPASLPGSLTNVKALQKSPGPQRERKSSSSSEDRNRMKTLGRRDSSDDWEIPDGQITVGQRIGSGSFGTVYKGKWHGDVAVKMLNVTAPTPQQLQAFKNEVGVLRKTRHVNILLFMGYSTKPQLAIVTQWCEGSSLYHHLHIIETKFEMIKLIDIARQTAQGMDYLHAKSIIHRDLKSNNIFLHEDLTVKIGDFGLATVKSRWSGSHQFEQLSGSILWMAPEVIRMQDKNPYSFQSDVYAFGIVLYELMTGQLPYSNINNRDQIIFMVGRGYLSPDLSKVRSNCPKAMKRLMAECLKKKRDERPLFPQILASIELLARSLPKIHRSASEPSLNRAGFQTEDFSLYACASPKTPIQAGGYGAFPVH
The nature of data set [5]: Stimulation of BRAF-CRAF dimerization in human HCT116 cells measured after 2 hrs by NanoBit luciferase complementation assay. The class given is cell-based. The settings on record: read-out: EC50.
The target of data set [6] is T1, Serine/threonine-protein kinase B-raf. Kind of data set: Binding affinity to wild-type human partial length BRAF (S429 to E741 residues) expressed in mammalian expression system at 1 uM by Kinomescan method relative to control.
Data set [7] has as its target T2, Discoidin domain-containing receptor 2 (Homo sapiens) (UniProt Q16832).
T2 sequence (whole entry): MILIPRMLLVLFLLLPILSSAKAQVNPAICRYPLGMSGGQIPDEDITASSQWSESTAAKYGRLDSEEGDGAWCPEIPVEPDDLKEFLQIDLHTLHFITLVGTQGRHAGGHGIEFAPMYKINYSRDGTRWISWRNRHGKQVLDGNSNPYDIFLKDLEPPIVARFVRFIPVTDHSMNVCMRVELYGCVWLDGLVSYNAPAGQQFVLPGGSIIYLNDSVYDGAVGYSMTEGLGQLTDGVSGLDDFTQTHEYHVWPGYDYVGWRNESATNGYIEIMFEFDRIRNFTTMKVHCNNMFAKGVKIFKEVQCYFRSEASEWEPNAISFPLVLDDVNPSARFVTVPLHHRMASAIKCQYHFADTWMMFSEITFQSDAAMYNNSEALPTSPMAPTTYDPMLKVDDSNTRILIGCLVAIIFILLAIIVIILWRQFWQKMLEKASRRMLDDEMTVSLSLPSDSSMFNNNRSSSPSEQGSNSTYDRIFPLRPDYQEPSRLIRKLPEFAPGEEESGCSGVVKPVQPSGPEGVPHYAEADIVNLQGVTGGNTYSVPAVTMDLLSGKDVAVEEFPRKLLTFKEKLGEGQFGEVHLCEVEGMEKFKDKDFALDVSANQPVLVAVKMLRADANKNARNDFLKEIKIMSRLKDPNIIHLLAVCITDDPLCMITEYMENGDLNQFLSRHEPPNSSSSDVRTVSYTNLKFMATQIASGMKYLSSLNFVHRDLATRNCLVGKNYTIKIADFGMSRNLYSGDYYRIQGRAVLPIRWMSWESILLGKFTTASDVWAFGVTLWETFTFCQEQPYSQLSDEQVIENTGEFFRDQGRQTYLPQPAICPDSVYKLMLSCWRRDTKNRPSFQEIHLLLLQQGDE
Kind of data set: Binding affinity to wild-type human partial length DDR2 (V555 to E855 residues) expressed in mammalian expression system at 1 uM by Kinomescan method relative to control. Put shortly:
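KINOMEscan competition binding panel of about 456 kinases, compound tested at 1 μM. Activity is given as % of control = [(test signal − positive control signal)/(negative control signal − positive control signal)] × 100.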

Data set [8] in a line: Cmax in mouse at 4 mg/kg, po. In kind it is ADME, organism-based. Also on record: dose 4 mg/kg, route oral. The settings on record: in vivo.
Data set [9] is described as follows: Cmax in rat at 4 mg/kg, po. In kind it is ADME, organism-based. On the set-up: dose 4 mg/kg, route oral. The following applies: in vivo.
Data set [10] is described as follows: Clearance in rat at 2 mg/kg, iv or 4 mg/kg, po. The following applies: in vivo. In kind it is ADME, organism-based.
Data set [11] can be described thus: Volume of distribution at steady state in rat at 2 mg/kg, iv or 4 mg/kg, po. The class given is ADME, organism-based. The settings on record: in vivo, read-out: Vdss.
A short description of data set [12]: Oral bioavailability in rat at 4 mg/kg. The class given is ADME, organism-based. The settings on record: in vivo.
In data set [13] the test system is Calu-6. Put plainly: Antitumor activity against human Calu6 cells harboring KRAS Q61K mutant xenografted in nude rat assessed as tumor regression at 150 mg/kg, po administered daily for 18 days starting from day 13 post tumor implantation and measured on day 31 relative to control. In kind it is functional. The gist of the method: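 Nude rats bearing Calu-6 (KRAS Q61K) human NSCLC xenografts received vehicle or drug p.o. daily at 15, 35, 75 or 150 mg/kg. Dosing began 13 days after tumor implantation and ran to day 31, i.e. 18 days of treatment. Tumor volumes were read out as %T/C or % regression versus vehicle on day 31. Body weight was also tracked.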

Data set [14] in a line: Toxicity in human Calu6 cells harboring KRAS Q61K mutant xenografted nude rat assessed as mortality at 15 to 150 mg/kg, po administered daily for 18 days starting from day 13 post tumor implantation and measured during compound dosing. The class given is organism-based. The settings on record: in vivo, 432 h. Put shortly:
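Nude rats bearing Calu-6 (KRAS Q61K) NSCLC xenografts were dosed orally once daily with vehicle or 15, 35, 75 or 150 mg/kg. Dosing ran from day 13 post-implant to day 31. Rats were monitored for mortality and signs of toxicity over the treatment period, alongside body weight.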

A short description of data set [15]: Time of last measurable concentration in nude rat xenografted with human Calu6 cells harboring KRAS Q61K mutant at 15 mg/kg, po administered daily for 18 days starting from day 13 post tumor implantation and measured on day 31. The following applies: in vivo, 432 h. The class given is ADME, organism-based. The gist of the method:
(§1)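 Calu-6 xenograft nude rats were dosed orally once daily at 15, 35, 75 or 150 mg/kg from day 13 after implantation to day 31. Plasma was collected after the last dose on day 31, drug concentrations were measured, and PK parameters including AUC were calculated for each dose.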

Data set [16] can be described thus: Tmax in nude rat xenografted with human Calu6 cells harboring KRAS Q61K mutant at 35 mg/kg, po administered daily for 18 days starting from day 13 post tumor implantation and measured on day 31. The class given is ADME, organism-based. The following applies: in vivo. Put shortly: as §1
A short description of data set [17]: Time of last measurable concentration in nude rat xenografted with human Calu6 cells harboring KRAS Q61K mutant at 150 mg/kg, po administered daily for 18 days starting from day 13 post tumor implantation and measured on day 31. The class given is ADME, organism-based. The following applies: in vivo, 432 h. Put shortly: as §1
Data set [18] can be described thus: Lipophilicity, log P of the compound at pH 6.5. The class given is physicochemical. The following applies: buffer.
Data set [19] is described as follows: Distribution coefficient, log D of compound at pH 6.5. The following applies: octanol/water. The class given is physicochemical.
Data set [20] can be described thus: Stability of the compound in human plasma assessed as parent compound remaining measured after 3 hrs. The class given is ADME, cell-free. The settings on record: read-out: Stability. Put shortly: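 Compound incubated in human plasma for 3 h; stability expressed as percent remaining intact.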
Data set [21] in a line: Protein binding in human plasma. In kind it is ADME, cell-free. The following applies: read-out: PPB (converted).
Data set [22] deals with Voltage-gated inwardly rectifying potassium channel KCNH2 (Homo sapiens, UniProt Q12809). Kind of data set: Inhibition of human ERG by patch clamp method. Put shortly:
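hERG inhibition measured by manual patch clamp.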

Bounds are passed on as bounds.

In general, EC50 refers to the midpoint of the concentration-response curve. One may read the Papp B→A as how fast a substance crosses the layer from the basolateral side. For orientation: IC50 means the concentration that gives 50% inhibition. Low values mean higher potency, high ones lower potency. By Cmax is commonly meant the highest concentration seen after dosing. Broadly, the bioavailability is the share of a dose that reaches the circulation, judged against a reference dose that is usually intravenous. The term Tmax denotes the time at which the peak concentration occurs. What is called logD is lipophilicity at a set pH, counting ionised and neutral species.

Sequence of Voltage-gated inwardly rectifying potassium channel KCNH2 (Q12809 whole entry): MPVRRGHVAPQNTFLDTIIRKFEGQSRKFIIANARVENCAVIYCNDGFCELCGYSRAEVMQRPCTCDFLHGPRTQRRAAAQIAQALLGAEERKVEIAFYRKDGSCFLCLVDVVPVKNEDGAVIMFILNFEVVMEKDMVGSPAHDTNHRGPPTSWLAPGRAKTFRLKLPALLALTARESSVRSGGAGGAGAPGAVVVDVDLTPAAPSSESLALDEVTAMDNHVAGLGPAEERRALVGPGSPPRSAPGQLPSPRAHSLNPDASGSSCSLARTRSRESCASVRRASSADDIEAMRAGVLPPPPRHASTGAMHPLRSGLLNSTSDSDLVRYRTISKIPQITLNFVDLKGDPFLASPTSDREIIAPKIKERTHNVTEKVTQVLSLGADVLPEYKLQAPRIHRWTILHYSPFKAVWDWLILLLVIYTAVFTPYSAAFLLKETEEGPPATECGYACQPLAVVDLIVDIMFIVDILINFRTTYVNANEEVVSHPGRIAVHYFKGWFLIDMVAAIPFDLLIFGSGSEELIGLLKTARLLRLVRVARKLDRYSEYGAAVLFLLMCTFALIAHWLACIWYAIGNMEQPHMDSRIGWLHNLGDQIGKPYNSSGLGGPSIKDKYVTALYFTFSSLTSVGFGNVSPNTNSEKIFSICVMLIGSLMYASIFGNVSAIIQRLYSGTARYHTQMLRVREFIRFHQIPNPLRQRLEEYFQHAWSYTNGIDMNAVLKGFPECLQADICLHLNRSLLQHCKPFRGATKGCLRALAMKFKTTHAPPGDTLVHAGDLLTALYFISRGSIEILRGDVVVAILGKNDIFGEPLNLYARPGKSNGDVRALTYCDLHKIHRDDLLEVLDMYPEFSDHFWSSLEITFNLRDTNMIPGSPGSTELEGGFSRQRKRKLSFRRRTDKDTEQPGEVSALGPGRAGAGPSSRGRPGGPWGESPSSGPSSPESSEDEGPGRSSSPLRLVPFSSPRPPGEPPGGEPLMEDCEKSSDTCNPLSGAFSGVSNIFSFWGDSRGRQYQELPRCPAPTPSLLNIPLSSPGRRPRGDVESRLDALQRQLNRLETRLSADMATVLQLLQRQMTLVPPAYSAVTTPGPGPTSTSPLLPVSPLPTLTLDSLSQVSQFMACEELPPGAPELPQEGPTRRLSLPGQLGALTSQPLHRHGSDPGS

`Cc1ccc(NC(=O)c2ccnc(C(F)(F)F)c2)cc1-c1cc(OCCO)nc(N2CCOCC2)c1` [NAPORAFENIB]: the results for the EC50 in data set [1], in [2] and in [5] were 14 to 50 nM, 280 to 470 nM and 160 nM, respectively. Moreover, in [3], the Papp B→A came to 19 ×10⁻⁶ cm/s. Also, the IC50 in data set [4] is 0.4 nM; in data set [22], > 10000 nM. Further, the Activity in [6] was > 98%; in data set [7], 84%; in data set [13] it was 56%; in data set [14] it was “Non-Toxic”. In addition, the Cmax in data set [8] amounted to 1600 nM; in [9] it was 500 nM. Moreover, the clearance in data set [10] came out at 31 mL/min/kg. For the same compound, the Vd in data set [11] is 5.4 L/kg. The compound further showed a bioavailability in data set [12] of 38%. The Tlast in data set [15] and in data set [17] was 24 h in each case. Further, in data set [16], the Tmax was found to be 3 h. The logD is > 3 in [18] and > 4 in data set [19]. Also, in [20], the remaining at 3 h is > 90%. Moreover, in data set [21], the fraction unbound was 0.02.
